Common to all, as to type: cell-based
For data set [1], the target named is Hypoxia-inducible factor 1-alpha (Homo sapiens, UniProt Q16665). As to the kind of experiment: Inhibition of hypoxia-induced HIF1alpha transcriptional activity in human Hep3B cells after 24 hrs in hypoxic condition by HRE-dependent dual luciferase reporter gene assay. A digest of the protocol: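 Hep3B cells transiently co-transfected with pGL3-HRE-luciferase and pRL-CMV vectors, incubated 24 h, then treated with compounds for 24 h under hypoxia. Luciferase activity measured […]. IC50 given as mean ± SE, n=3.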
(In general: A reporter such as luciferase makes a cellular process visible.)

In data set [2] the test system is Hep 3B2. As to the kind of experiment: Cytotoxicity against human Hep3B cells assessed as reduction in cell viability after 24 hrs by MTT assay. An outline of the steps: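 Hep3B cells exposed to compounds for 24 h under normoxic conditions; viability read by MTT assay; IC50 from mean ± SE, n=3.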
Background: Tetrazolium dyes change colour on reduction, which living cells bring about.

In data set [3] the test system is Hep 3B2. As to the kind of experiment: Cytotoxicity against human Hep3B cells assessed as reduction in cell viability up to 30 uM after 24 hrs in presence of 20% O2 by MTT assay. The conditions noted are these: hep 3b2, 24 h. An outline of the steps:
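Hep3B cells treated with the indicated concentrations (up to 30 µM) for 24 h, then viability determined by MTT assay.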

These results are taken from ChEMBL document CHEMBL4392861, “Synthesis and evaluation of the HIF-1α inhibitory activities of novel ursolic acid tetrazole derivatives” (Bioorg Med Chem Lett, 2019).

By IC50 is commonly meant the concentration at which inhibition is half-maximal. `C[C@H]1[C@H](C)CC[C@]2(C(=O)OCCNc3ccc(-c4nnn[nH]4)cc3)CC[C@]3(C)C(=CC[C@@H]4[C@@]5(C)CC[C@H](O)C(C)(C)[C@@H]5CC[C@]43C)[C@H]12`: the IC50 in data set [1] is 26.2 µM; in data set [2], over 100 µM.

`C[C@H]1[C@H](C)CC[C@]2(C(=O)Nc3nnn[nH]3)CC[C@]3(C)C(=CC[C@@H]4[C@@]5(C)CC[C@H](O)C(C)(C)[C@@H]5CC[C@]43C)[C@H]12`: the 50% inhibitory concentration (IC50) was 13.3 µM in data set [1] and over 100 µM in data set [2].

Take `C[C@H]1[C@H](C)CC[C@]2(C(=O)OCCNc3nnn[nH]3)CC[C@]3(C)C(=CC[C@@H]4[C@@]5(C)CC[C@H](O)C(C)(C)[C@@H]5CC[C@]43C)[C@H]12`: the IC50 in data set [1] is 8.5 µM; in data set [2], over 100 µM.

With `C[C@H]1[C@H](C)CC[C@]2(C(=O)OCCNc3cccc(-c4nnn[nH]4)c3)CC[C@]3(C)C(=CC[C@@H]4[C@@]5(C)CC[C@H](O)C(C)(C)[C@@H]5CC[C@]43C)[C@H]12`, the 50% inhibitory concentration (IC50) in data set [1] is 8.9 µM; in data set [2], over 100 µM.

Consider `C[C@H]1[C@H](C)CC[C@]2(C(=O)OCCNc3cccc(-c4nnn[nH]4)c3)CC[C@]3(C)C(=CC[C@@H]4[C@@]5(C)CCC(=O)C(C)(C)[C@@H]5CC[C@]43C)[C@H]12`, for which the IC50 in data set [1] and in data set [2] was over 100 µM throughout.

Turning to `CC(=O)O[C@H]1CC[C@]2(C)[C@H]3CC=C4[C@@H]5[C@@H](C)[C@H](C)CC[C@]5(C(=O)Nc5nnn[nH]5)CC[C@@]4(C)[C@]3(C)CC[C@H]2C1(C)C`, the IC50 in data set [1] is 4.7 µM; in data set [2] it was over 100 µM. In data set [1], the inhibition entry was “Dose-dependent effect”. For the same compound, the Activity entry in data set [3] is on record as “Non-Toxic”.

In the case of `C[C@H]1[C@H](C)CC[C@]2(C(=O)OCCn3nnnc3-c3ccccc3)CC[C@]3(C)C(=CC[C@@H]4[C@@]5(C)CC[C@H](O)C(C)(C)[C@@H]5CC[C@]43C)[C@H]12`, the IC50 is 18.1 µM in data set [1] and over 100 µM in data set [2].

`C[C@H]1[C@H](C)CC[C@]2(C(=O)OCCCNc3nnn[nH]3)CC[C@]3(C)C(=CC[C@@H]4[C@@]5(C)CCC(=O)C(C)(C)[C@@H]5CC[C@]43C)[C@H]12`: the values for the IC50 in data set [1] and in data set [2] were 16.7 µM and over 100 µM, respectively.

Take `C[C@H]1[C@H](C)CC[C@]2(C(=O)Nc3nnn[nH]3)CC[C@]3(C)C(=CC[C@@H]4[C@@]5(C)CC/C(=N\Nc6ccccc6)C(C)(C)[C@@H]5CC[C@]43C)[C@H]12`: the 50% inhibitory concentration (IC50) stood at 2.2 µM in data set [1] and 11.9 µM in data set [2].

In the case of `C[C@H]1[C@H](C)CC[C@]2(C(=O)OCCCNc3ccccc3-c3nnn[nH]3)CC[C@]3(C)C(=CC[C@@H]4[C@@]5(C)CC[C@H](O)C(C)(C)[C@@H]5CC[C@]43C)[C@H]12`, the 50% inhibitory concentration (IC50) in data set [1] and in data set [2] was over 100 µM throughout.

For the compound `C[C@H]1[C@H](C)CC[C@]2(C(=O)OCCCNc3nnn[nH]3)CC[C@]3(C)C(=CC[C@@H]4[C@@]5(C)CC[C@H](O)C(C)(C)[C@@H]5CC[C@]43C)[C@H]12`, the results for the IC50 in data set [1] and in data set [2] were 10.3 µM and over 100 µM, respectively.

`CCCC(=O)O[C@H]1CC[C@]2(C)[C@H]3CC=C4[C@@H]5[C@@H](C)[C@H](C)CC[C@]5(C(=O)Nc5nnn[nH]5)CC[C@@]4(C)[C@]3(C)CC[C@H]2C1(C)C`: the IC50 in data set [1] is 1.4 µM; in data set [2], 4.7 µM.

`C[C@H]1[C@H](C)CC[C@]2(C(=O)O)CC[C@]3(C)C(=CC[C@@H]4[C@@]5(C)CC(=C\c6ccc(Cl)cc6)/C(=N\NC(=N)N)C(C)(C)[C@@H]5CC[C@]43C)[C@H]12`: the half-inhibitory concentration (IC50) in data set [1] is 4 µM; in data set [2], over 100 µM.

Turning to `C[C@H]1[C@H](C)CC[C@]2(C(=O)Nc3nnn[nH]3)CC[C@]3(C)C(=CC[C@@H]4[C@@]5(C)CC[C@H](OC(=O)c6ccccc6)C(C)(C)[C@@H]5CC[C@]43C)[C@H]12`, the 50% inhibitory concentration (IC50) stood at 0.8 µM in data set [1] and 18.5 µM in data set [2].

Turning to `C[C@H]1[C@H](C)CC[C@]2(C(=O)OCCCn3nnnc3-c3ccc4c(c3)OCO4)CC[C@]3(C)C(=CC[C@@H]4[C@@]5(C)CC[C@H](O)C(C)(C)[C@@H]5CC[C@]43C)[C@H]12`, the IC50 in data set [1] is 83 µM; in data set [2], over 100 µM.

`C[C@H]1[C@H](C)CC[C@]2(C(=O)Nc3nnn[nH]3)CC[C@]3(C)C(=CC[C@@H]4[C@@]5(C)CCC(=O)C(C)(C)[C@@H]5CC[C@]43C)[C@H]12`: the IC50 in data set [1] is 18.1 µM; in data set [2] it was over 100 µM.

In the case of `C[C@H]1[C@H](C)CC[C@]2(C(=O)OCCCNc3cccc(-c4nnn[nH]4)c3)CC[C@]3(C)C(=CC[C@@H]4[C@@]5(C)CCC(=O)C(C)(C)[C@@H]5CC[C@]43C)[C@H]12`, the IC50 in data set [1] and in data set [2] was over 100 µM each time.

As for `C[C@H]1[C@H](C)CC[C@]2(C(=O)OCCNc3nnn[nH]3)CC[C@]3(C)C(=CC[C@@H]4[C@@]5(C)CCC(=O)C(C)(C)[C@@H]5CC[C@]43C)[C@H]12`, the IC50 was 14.2 µM in data set [1] and over 100 µM in data set [2].

Regarding `C[C@H]1[C@H](C)CC[C@]2(C(=O)OCCCNc3ccc(-c4nnn[nH]4)cc3)CC[C@]3(C)C(=CC[C@@H]4[C@@]5(C)CCC(=O)C(C)(C)[C@@H]5CC[C@]43C)[C@H]12`, the IC50 in data set [1] and in data set [2] was over 100 µM each time.

For `COc1ccc(-c2nnnn2CCCOC(=O)[C@]23CC[C@@H](C)[C@H](C)[C@H]2C2=CC[C@@H]4[C@@]5(C)CC[C@H](O)C(C)(C)[C@@H]5CC[C@@]4(C)[C@]2(C)CC3)cc1`, the half-maximal inhibitory concentration (IC50) in data set [1] is 27.4 µM; in data set [2], over 100 µM.

Take `C[C@H]1[C@H](C)CC[C@]2(C(=O)OCCNc3ccccc3-c3nnn[nH]3)CC[C@]3(C)C(=CC[C@@H]4[C@@]5(C)CCC(=O)C(C)(C)[C@@H]5CC[C@]43C)[C@H]12`: the IC50 in data set [1] and in data set [2] was over 100 µM each time.

For the compound `C[C@H]1[C@H](C)CC[C@]2(C(=O)OCCCNc3cccc(-c4nnn[nH]4)c3)CC[C@]3(C)C(=CC[C@@H]4[C@@]5(C)CC[C@H](O)C(C)(C)[C@@H]5CC[C@]43C)[C@H]12`, the IC50 is 13.2 µM in data set [1] and over 100 µM in data set [2].

As to `C[C@H]1[C@H](C)CC[C@]2(C(=O)OCCNc3ccc(-c4nnn[nH]4)cc3)CC[C@]3(C)C(=CC[C@@H]4[C@@]5(C)CCC(=O)C(C)(C)[C@@H]5CC[C@]43C)[C@H]12`, the results for the half-inhibitory concentration (IC50) in data set [1] and in data set [2] were 18.1 µM and over 100 µM, respectively.

Take `C[C@H]1[C@H](C)CC[C@]2(C(=O)OCCCn3nnnc3-c3ccccc3)CC[C@]3(C)C(=CC[C@@H]4[C@@]5(C)CC[C@H](O)C(C)(C)[C@@H]5CC[C@]43C)[C@H]12`: the results for the concentration for half-maximal inhibition (IC50) in data set [1] and in data set [2] were 40 µM and over 100 µM, respectively.

For the compound `C[C@H]1[C@H](C)CC[C@]2(C(=O)OCCNc3ccccc3-c3nnn[nH]3)CC[C@]3(C)C(=CC[C@@H]4[C@@]5(C)CC[C@H](O)C(C)(C)[C@@H]5CC[C@]43C)[C@H]12`, the IC50 in data set [1] and in data set [2] was over 100 µM throughout.

`C[C@H]1[C@H](C)CC[C@]2(C(=O)OCn3ncn(-c4ccccc4)c3=O)CC[C@]3(C)C(=CC[C@@H]4[C@@]5(C)CC[C@H](O)C(C)(C)[C@@H]5CC[C@]43C)[C@H]12`: the half-maximal inhibitory concentration (IC50) in data set [1] was 36.9 µM; in data set [2] it was over 100 µM.

Consider `C[C@H]1[C@H](C)CC[C@]2(C(=O)O)CC[C@]3(C)C(=CC[C@@H]4[C@@]5(C)CC[C@H](O)C(C)(C)[C@@H]5CC[C@]43C)[C@H]12` [URSOLIC ACID], for which the concentration for half-maximal inhibition (IC50) in data set [1] is over 100 µM.

Regarding `C[C@H]1[C@H](C)CC[C@]2(C(=O)OCCCNc3ccccc3-c3nnn[nH]3)CC[C@]3(C)C(=CC[C@@H]4[C@@]5(C)CCC(=O)C(C)(C)[C@@H]5CC[C@]43C)[C@H]12`, the IC50 in data set [1] and in data set [2] was over 100 µM throughout.

Take `C[C@H]1[C@H](C)CC[C@]2(C(=O)OCCCNc3ccc(-c4nnn[nH]4)cc3)CC[C@]3(C)C(=CC[C@@H]4[C@@]5(C)CC[C@H](O)C(C)(C)[C@@H]5CC[C@]43C)[C@H]12`: the IC50 in data set [1] and in data set [2] was over 100 µM throughout.

As for `C[C@H]1[C@H](C)CC[C@]2(C(=O)OCCn3nnnc3-c3ccc(Cl)cc3)CC[C@]3(C)C(=CC[C@@H]4[C@@]5(C)CC[C@H](O)C(C)(C)[C@@H]5CC[C@]43C)[C@H]12`, the IC50 in data set [1] was 76.4 µM; in data set [2] it was over 100 µM.

Regarding `COc1ccc(-c2nnnn2CCOC(=O)[C@]23CC[C@@H](C)[C@H](C)[C@H]2C2=CC[C@@H]4[C@@]5(C)CC[C@H](O)C(C)(C)[C@@H]5CC[C@@]4(C)[C@]2(C)CC3)cc1`, the 50% inhibitory concentration (IC50) in data set [1] and in data set [2] was over 100 µM in each case.

Take `C[C@H]1[C@H](C)CC[C@]2(C(=O)Nc3nnn[nH]3)CC[C@]3(C)C(=CC[C@@H]4[C@@]5(C)CC[C@H](OC(=O)C(F)(F)F)C(C)(C)[C@@H]5CC[C@]43C)[C@H]12`: the 50% inhibitory concentration (IC50) amounted to 1.6 µM in data set [1] and 6.4 µM in data set [2].

Take `C[C@H]1[C@H](C)CC[C@]2(C(=O)OCCCn3nnnc3-c3ccc(Cl)cc3)CC[C@]3(C)C(=CC[C@@H]4[C@@]5(C)CC[C@H](O)C(C)(C)[C@@H]5CC[C@]43C)[C@H]12`: the IC50 in data set [1] was 7.5 µM; in data set [2] it was over 100 µM.

As to `C[C@H]1[C@H](C)CC[C@]2(C(=O)OCCn3nnnc3-c3ccc4c(c3)OCO4)CC[C@]3(C)C(=CC[C@@H]4[C@@]5(C)CC[C@H](O)C(C)(C)[C@@H]5CC[C@]43C)[C@H]12`, the IC50 in data set [1] and in data set [2] was over 100 µM in each case.
